Results: ChEMBL document CHEMBL1240350, “In vitro activity of CEM-101 against Streptococcus pneumoniae and Streptococcus pyogenes with defined macrolide resistance mechanisms” (Antimicrob Agents Chemother, 2010)
In brackets after ≈: the same amount, converted by molar mass.

How the values were obtained:
Streptococcus pneumoniae [1] = experiment: Antibacterial activity against macrolide-resistant Streptococcus pneumoniae 3665 harboring mef(A) gene after 50 passages following overnight incubation by agar dilution method; assay type: functional
Streptococcus pneumoniae [2] = experiment: Antibacterial activity against macrolide-susceptible Streptococcus pneumoniae 1077 after 29 passages following overnight incubation by agar dilution method; assay type: functional
Streptococcus pneumoniae [3] = experiment: Antibacterial activity against Streptococcus pneumoniae harboring mef(A) gene after overnight incubation by agar dilution method; assay type: functional
Outline: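 Clinical isolates collected 1998–2008, with macrolide-resistance genes confirmed by PCR. MICs by agar dilution on Mueller-Hinton agar with 5% sheep blood. Inoculum 10^4 CFU/spot, incubated overnight at 35°C in ambient air. S. pneumoniae ATCC 49619 was the quality-control strain in every run.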

Streptococcus pyogenes [4] = experiment: Antibacterial activity against macrolide-resistant Streptococcus pyogenes 2011 harboring mef(A) gene after 35 passages following overnight incubation by agar dilution method
Streptococcus pneumoniae [5] = experiment: Antibacterial activity against macrolide-resistant Streptococcus pneumoniae 1635 harboring erm(A) gene after 14 passages following overnight incubation by agar dilution method; assay type: functional
Streptococcus pneumoniae [6] = experiment: Antibacterial activity against macrolide-resistant Streptococcus pneumoniae 1076 harboring erm(B) and mef(A) gene after overnight incubation by agar dilution method; assay type: functional
Streptococcus pneumoniae [7] = experiment: Antibacterial activity against macrolide-susceptible Streptococcus pneumoniae 1077 after 15 passages and 10 compound-free subculturing by retest method; assay type: functional
Streptococcus pneumoniae [8] = experiment: Antibacterial activity against macrolide-resistant Streptococcus pneumoniae 1635 harboring erm(A) gene after 49 passages and 10 compound-free subculturing by retest method; assay type: functional
Outline: (§1)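 Multistep selection by daily serial passage in subinhibitory drug concentrations. Medium was cation-adjusted Mueller-Hinton broth plus 5% lysed horse blood. Each day the next inoculum came from the tube 1–2 dilutions below the MIC whose turbidity matched the growth control, for up to 50 days. Clone MICs by CLSI macrodilution; identity to the parent confirmed by SmaI PFGE.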

Streptococcus pneumoniae [9] = experiment: Antibacterial activity against macrolide-susceptible Streptococcus pneumoniae after overnight incubation by agar dilution method; assay type: functional
Outline: (§2)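 Agar dilution MICs on Mueller-Hinton agar with 5% sheep blood. Inoculum 10^4 CFU/spot, incubated overnight at 35°C in ambient air. Clinical S. pneumoniae or group A streptococcal isolates; resistance genotypes (erm(B), erm(A), mef(A)/mef(E)) were assigned by PCR. S. pneumoniae ATCC 49619 served as QC strain in each run. Range, MIC50 and MIC90 reported per phenotype group.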

Streptococcus pneumoniae [10] = experiment: Antibacterial activity against macrolide-susceptible Streptococcus pneumoniae 7127 harboring S20N mutation in L4 ribosomal protein and A105V mutation in L22 ribosomal protein after overnight incubation by agar dilution method; assay type: functional
Streptococcus pyogenes [11] = experiment: Antibacterial activity against macrolide-resistant Streptococcus pyogenes 2094 harboring erm(A) gene after 5 passages and 10 compound-free subculturing by retest method
Streptococcus pneumoniae [12] = experiment: Antibacterial activity against macrolide-susceptible Streptococcus pneumoniae 7127 harboring S20N mutation in L4 ribosomal protein and A105V mutation in L22 ribosomal protein after 15 passages following overnight incubation by agar dilution method; assay type: functional
Streptococcus pneumoniae [13] = experiment: Antibacterial activity against macrolide-resistant Streptococcus pneumoniae harboring mutation in L4 ribosomal protein after overnight incubation by agar dilution method; assay type: functional; outline: as §2
Streptococcus pneumoniae [14] = experiment: Antibacterial activity against macrolide-susceptible Streptococcus pneumoniae 1077 after 50 passages following overnight incubation by agar dilution method; assay type: functional
Streptococcus pneumoniae [15] = experiment: Antibacterial activity against macrolide-resistant Streptococcus pneumoniae 3009 harboring mutation in 23S rRNA after 25 passages following overnight incubation by agar dilution method; assay type: functional
Streptococcus pneumoniae [16] = experiment: Antibacterial activity against macrolide-resistant Streptococcus pneumoniae 2686 harboring mutation in L4 ribosomal protein after 14 passages following overnight incubation by agar dilution method; assay type: functional
Streptococcus pneumoniae [17] = experiment: Antibacterial activity against macrolide-resistant Streptococcus pneumoniae 3665 harboring mef(A) gene after 26 passages following overnight incubation by agar dilution method; assay type: functional
Streptococcus pneumoniae [18] = experiment: Antibacterial activity against macrolide-susceptible Streptococcus pneumoniae 1077 after 49 passages following overnight incubation by agar dilution method; assay type: functional
Streptococcus pneumoniae [19] = experiment: Antibacterial activity against macrolide-resistant Streptococcus pneumoniae 2686 harboring mutation in L4 ribosomal protein after 50 passages following overnight incubation by agar dilution method; assay type: functional
Streptococcus pneumoniae [20] = experiment: Antibacterial activity against macrolide-resistant Streptococcus pneumoniae 3009 harboring mutation in 23S rRNA after 50 passages following overnight incubation by agar dilution method; assay type: functional
Streptococcus pyogenes [21] = experiment: Antibacterial activity against macrolide-resistant Streptococcus pyogenes 237 harboring mutation in L4 ribosomal protein after 43 passages following overnight incubation by agar dilution method
Streptococcus pneumoniae [22] = experiment: Antibacterial activity against macrolide-resistant Streptococcus pneumoniae 1635 harboring erm(A) gene after 32 passages following overnight incubation by agar dilution method; assay type: functional
Streptococcus pneumoniae [23] = experiment: Antibacterial activity against macrolide-resistant Streptococcus pneumoniae 1635 harboring erm(A) gene after 14 passages and 10 compound-free subculturing by retest method; assay type: functional; outline: as §1
Streptococcus pneumoniae [24] = experiment: Antibacterial activity against macrolide-resistant Streptococcus pneumoniae 3665 harboring mef(A) gene after 14 passages following overnight incubation by agar dilution method; assay type: functional
Streptococcus pyogenes [25] = experiment: Antibacterial activity against macrolide-resistant Streptococcus pyogenes 2094 harboring erm(A) gene after 43 passages following overnight incubation by agar dilution method
Streptococcus pyogenes [26] = experiment: Antibacterial activity against macrolide-resistant Streptococcus pyogenes 237 harboring mutation in L4 ribosomal protein after 20 passages following overnight incubation by agar dilution method
[27] = Half life in human at 400 to 500 mg; conditions: in vivo
Streptococcus pneumoniae [28] = experiment: Antibacterial activity against macrolide-resistant Streptococcus pneumoniae 2686 harboring mutation in L4 ribosomal protein after 22 passages following overnight incubation by agar dilution method; assay type: functional
Streptococcus pneumoniae [29] = experiment: Antibacterial activity against macrolide-resistant Streptococcus pneumoniae 24 harboring erm(B) gene after 14 passages following overnight incubation by agar dilution method; assay type: functional
Streptococcus pyogenes [30] = experiment: Antibacterial activity against macrolide-resistant Streptococcus pyogenes 2368 harboring erm(B) gene after 18 passages following overnight incubation by agar dilution method
Streptococcus pneumoniae [31] = experiment: Antibacterial activity against macrolide-resistant Streptococcus pneumoniae 1635 harboring erm(A) gene after 50 passages following overnight incubation by […]; assay type: functional
Outline: (§3)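 S. pneumoniae parental strains were passaged daily in subinhibitory drug concentrations in cation-adjusted Mueller-Hinton broth with 5% lysed horse blood. Each passage was seeded from the tube 1 to 2 dilutions below the MIC whose turbidity matched the growth control. MICs of resistant clones were measured by CLSI macrodilution. Parent and clone identity was confirmed by PFGE of SmaI-digested DNA.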

Streptococcus pyogenes [32] = experiment: Antibacterial activity against macrolide-resistant Streptococcus pyogenes 2368 harboring erm(B) gene after 6 passages following overnight incubation by agar dilution method
Streptococcus pneumoniae [33] = experiment: Antibacterial activity against macrolide-susceptible Streptococcus pneumoniae 1077 after 15 passages following overnight incubation by […]; assay type: functional; outline: as §3
Streptococcus pneumoniae [34] = experiment: Antibacterial activity against macrolide-resistant Streptococcus pneumoniae 1076 harboring erm(B) and mef(A) gene after 14 passages following overnight incubation by agar dilution method; assay type: functional
[35] = Streptococcus pneumoniae, 1635, read-out: MIC

Compound	MIC (Streptococcus pneumoniae [1]) [µg/mL]	MIC50 (Streptococcus pneumoniae [3]) [µg/mL]	MIC90 (Streptococcus pneumoniae [3]) [µg/mL]	MIC (Streptococcus pneumoniae [5]) [µg/mL]	MIC (Streptococcus pneumoniae [6]) [µg/mL]	MIC (Streptococcus pneumoniae [7]) [µg/mL]	MIC (Streptococcus pneumoniae [8]) [µg/mL]	MIC50 (Streptococcus pneumoniae [9]) [µg/mL]	MIC (Streptococcus pneumoniae [10]) [µg/mL]	MIC (Streptococcus pyogenes [11]) [µg/mL]	MIC50 (Streptococcus pneumoniae [13]) [µg/mL]	MIC90 (Streptococcus pneumoniae [13]) [µg/mL]	MIC90 (Streptococcus pneumoniae [9]) [µg/mL]	MIC (Streptococcus pneumoniae [20]) [µg/mL]	MIC (Streptococcus pneumoniae [23]) [µg/mL]	MIC (Streptococcus pneumoniae [23]; [35]) [µg/mL]	MIC (Streptococcus pneumoniae [24]) [µg/mL]	MIC (Streptococcus pneumoniae [29]) [µg/mL]	further results
CC[C@H]1OC(=O)[C@H](C)[C@@H](O[C@H]2C[C@@](C)(OC)[C@@H](O)[C@H](C)O2)[C@H](C)[C@@H](O[C@@H]2O[C@H](C)C[C@H](N(C)C)[C@H]2O)[C@](C)(O)C[C@@H](C)CN(C)[C@H](C)[C@@H](O)[C@]1(C)O [AZITHROMYCIN]	16 (≈ 21.4 µM)	4 (≈ 5.34 µM)	8 (≈ 10.7 µM)	> 64	> 64	> 64	> 64	0.125 (≈ 0.167 µM)	0.06 (≈ 0.0801 µM)	> 64									MIC (Streptococcus pneumoniae [2]): > 64 µg/mL; MIC (Streptococcus pyogenes [4]): 32 µg/mL (≈ 42.7 µM)
CC[C@H]1OC(=O)[C@H](C)[C@@H](O[C@H]2C[C@@](C)(OC)[C@@H](O)[C@H](C)O2)[C@H](C)[C@@H](O[C@@H]2O[C@H](C)C[C@H](N(C)C)[C@H]2O)[C@](C)(OC)C[C@@H](C)C(=O)[C@H](C)[C@@H](O)[C@]1(C)O [CLARITHROMYCIN]		2 (≈ 2.67 µM)	4 (≈ 5.35 µM)		> 64	> 64	> 64	0.03 (≈ 0.0401 µM)	0.03 (≈ 0.0401 µM)	1 (≈ 1.34 µM)	16 (≈ 21.4 µM)	32 (≈ 42.8 µM)	0.06 (≈ 0.0802 µM)						MIC (Streptococcus pneumoniae [12]): 16 µg/mL (≈ 21.4 µM); MIC (Streptococcus pneumoniae [14]): 0.008 µg/mL (≈ 0.0107 µM); MIC (Streptococcus pneumoniae [15]): > 64 µg/mL; MIC (Streptococcus pneumoniae [16]): > 64 µg/mL; MIC (Streptococcus pneumoniae [17]): 16 µg/mL (≈ 21.4 µM)
CCC[C@@H]1C[C@@H](C(=O)N[C@@H]([C@H]2O[C@H](SC)[C@H](O)[C@@H](O)[C@H]2O)[C@H](C)Cl)N(C)C1 [CLINDAMYCIN]	0.03 (≈ 0.0706 µM)	0.06 (≈ 0.141 µM)	0.06 (≈ 0.141 µM)	> 64	64 (≈ 151 µM)	8 (≈ 18.8 µM)	0.25 (≈ 0.588 µM)	0.03 (≈ 0.0706 µM)	0.03 (≈ 0.0706 µM)	0.06 (≈ 0.141 µM)	0.06 (≈ 0.141 µM)	0.125 (≈ 0.294 µM)	0.06 (≈ 0.141 µM)	2 (≈ 4.71 µM)					MIC (Streptococcus pneumoniae [18]): 4 µg/mL (≈ 9.41 µM); MIC (Streptococcus pneumoniae [19]): 0.125 µg/mL (≈ 0.294 µM); MIC (Streptococcus pyogenes [21]): 0.5 µg/mL (≈ 1.18 µM)
CC[C@H]1OC(=O)[C@@](C)(F)C(=O)[C@H](C)[C@@H](O[C@@H]2O[C@H](C)C[C@H](N(C)C)[C@H]2O)[C@](C)(OC)C[C@@H](C)C(=O)[C@H](C)[C@H]2N(CCCCn3cc(-c4cccc(N)c4)nn3)C(=O)O[C@]12C [SOLITHROMYCIN]		0.03 (≈ 0.0355 µM)	0.125 (≈ 0.148 µM)		1 (≈ 1.18 µM)	0.06 (≈ 0.071 µM)	0.008 (≈ 0.00947 µM)	0.008 (≈ 0.00947 µM)	0.008 (≈ 0.00947 µM)	0.016 (≈ 0.0189 µM)			0.015 (≈ 0.0178 µM)		0.004 (≈ 0.00473 µM)	0.004 (≈ 0.00473 µM)	0.5 (≈ 0.592 µM)	0.06 (≈ 0.071 µM)	MIC (Streptococcus pneumoniae [22]): 0.06 µg/mL (≈ 0.071 µM); MIC (Streptococcus pyogenes [25]): 0.25 µg/mL (≈ 0.296 µM); MIC (Streptococcus pyogenes [26]): 0.25 µg/mL (≈ 0.296 µM); half-life [27]: 5 h; MIC (Streptococcus pneumoniae [28]): 0.5 µg/mL (≈ 0.592 µM); MIC (Streptococcus pyogenes [30]): 8 µg/mL (≈ 9.47 µM)
CC[C@H]1OC(=O)[C@H](C)C(=O)[C@H](C)[C@@H](O[C@@H]2O[C@H](C)C[C@H](N(C)C)[C@H]2O)[C@](C)(OC)C[C@@H](C)C(=O)[C@H](C)[C@H]2N(CCCCn3cnc(-c4cccnc4)c3)C(=O)O[C@]12C [TELITHROMYCIN]		0.125 (≈ 0.154 µM)	0.25 (≈ 0.308 µM)		0.5 (≈ 0.616 µM)	0.25 (≈ 0.308 µM)	0.016 (≈ 0.0197 µM)	0.03 (≈ 0.0369 µM)	0.008 (≈ 0.00985 µM)	0.03 (≈ 0.0369 µM)	0.125 (≈ 0.154 µM)	0.25 (≈ 0.308 µM)	0.03 (≈ 0.0369 µM)	0.03 (≈ 0.0369 µM)	0.008 (≈ 0.00985 µM)	0.004 (≈ 0.00493 µM)	2 (≈ 2.46 µM)	32 (≈ 39.4 µM)	MIC (Streptococcus pneumoniae [31]): 0.008 µg/mL (≈ 0.00985 µM); MIC (Streptococcus pyogenes [32]): > 64 µg/mL; MIC (Streptococcus pneumoniae [33]): 0.25 µg/mL (≈ 0.308 µM); MIC (Streptococcus pneumoniae [34]): > 64 µg/mL
